Results taken from ChEMBL document CHEMBL1649301, “Polyamine transport as a target for treatment of Pneumocystis pneumonia” (Antimicrob Agents Chemother, 2009).
Activity calls are given as the source filed them. The calls are words filed in the database; no cut-off is given here.

What was measured:
[1] = Inhibition of polyamine transporter expressed in CHO cells; format: cell-based
[2] = Ratio of IC50 for polyamine uptake in CHO-MG cells to IC50 for polyamine transporter expressed in CHO cells
[3] = Cytotoxicity against Sprague-Dawley rat alveolar macrophages assessed as cell viability at 0.4 mM after 3 hrs by trypan blue exclusion assay; format: cell-based, Macrophage; details: read-out: Activity
Method in brief: (§1)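 Alveolar macrophages from normal rats (10⁶ per well) were kept in serum-free DMEM with compound for 3 h. They were then stained with 0.4% trypan blue, and unstained viable cells were counted.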

[4] = system: Pneumocystis carinii; assay: Antimicrobial activity against Pneumocystis carinii infected in Sprague-Dawley rat assessed as increase of open alveolar space at 0.5 mg/kg, intranasally every 2 days 28 days after infection for 21 days; format: functional, organism-based; design: dose 0.5 mg/kg
Method in brief: (§2)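 Female Sprague-Dawley rats (~120 g) were immunosuppressed with dexamethasone at 1.8 mg/liter in drinking water. After 1 week they received a transtracheal inoculum of 7.5 × 10⁶ trophic forms, plus penicillin i.m. weekly. From infection day 28, they were given 50 μl of a 1 mM solution intranasally every 2 days. After 21 days, lungs were fixed in 4% paraformaldehyde, and paraffin sections were H&E-stained and examined by light microscopy. Inflammation was graded 0–5.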

[5] = system: Pneumocystis carinii; assay: Antimicrobial activity against Pneumocystis carinii infected in Sprague-Dawley rat assessed as reduction of inflammation at 0.5 mg/kg, intranasally every 2 days 28 days after infection for 21 days; format: functional, organism-based; design: dose 0.5 mg/kg; method in brief: as §2
[6] = system: Pneumocystis carinii; assay: Antimicrobial activity against Pneumocystis carinii infected in Sprague-Dawley rat assessed as reduction of foamy exudates in alveoli at 0.5 mg/kg, intranasally every 2 days 28 days after infection for 21 days; format: functional, organism-based; design: dose 0.5 mg/kg; method in brief: as §2
[7] = system: CHO-MG; assay: Inhibition of polyamine uptake in CHO-MG cells; format: functional, cell-based; details: Cricetulus griseus
[8] = system: Pneumocystis carinii; assay: Antimicrobial activity against Pneumocystis carinii infected in Sprague-Dawley rat assessed as reduction of alveolar septum thickness at 0.5 mg/kg, intranasally every 2 days 28 days after infection for 21 days; format: functional, organism-based; design: dose 0.5 mg/kg; method in brief: as §2
[9] = system: Pneumocystis carinii; assay: Antimicrobial activity against Pneumocystis carinii infected in Sprague-Dawley rat assessed as reduction of organism burden in lungs at 0.5 mg/kg, intranasally every 2 days 28 days after infection for 21 days; format: functional, organism-based; design: dose 0.5 mg/kg
Method in brief: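 The dexamethasone-immunosuppressed, P. carinii-infected female Sprague-Dawley rats were dosed intranasally with 50 μl of a 1 mM solution every 2 days from infection day 28, for 21 days. Cysts were counted in paraffin lung sections stained with modified Grocott's methenamine silver, and burden was graded on a 0–4 scale.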

[10] = system: Pneumocystis carinii; assay: Antimicrobial activity against Pneumocystis carinii infected in Sprague-Dawley rat assessed as increase of host survival time at 0.5 mg/kg, intranasally every 2 days 28 days after infection; format: functional
Method in brief: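 Female Sprague-Dawley rats (~120 g) were immunosuppressed with dexamethasone 1.8 mg/liter in drinking water. One week later they were inoculated transtracheally with 7.5 × 10⁶ trophic forms, with weekly intramuscular penicillin. From infection day 28, rats received 50 μl of a 1 mM solution intranasally every 2 days (7–8 rats/group), alongside untreated infected and uninfected controls. Survival was followed to day 84 and compared by Kaplan-Meier/log-rank.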

[11] = system: Pneumocystis carinii; assay: Antimicrobial activity against Pneumocystis carinii infected in Sprague-Dawley rat assessed as reduction of number of apoptotic alveolar macrophages at 0.5 mg/kg, intranasally every 2 days 28 days after infection for 21 days; format: functional; design: scale not given: the % may be the effect or the level left
Method in brief: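 Lung sections came from infected, dexamethasone-treated rats given 50 μl of 1 mM intranasally every 2 days for 21 days from day 28. Sections were digested with proteinase K (20 μg/ml, room temperature, 10 min), then TdT/fluorescein-12-dUTP labelled (37°C, 1 h) and DAPI-mounted. Apoptotic macrophage percentage was taken as TUNEL+/DAPI+ cells over 10 random 100× fields per slide.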

[12] = Cytotoxicity against Sprague-Dawley rat alveolar macrophages assessed as cell viability at 2 mM after 3 hrs by trypan blue exclusion assay; format: cell-based, Macrophage; details: for Activity: macrophage, 3 h, 2000 µM; method in brief: as §1
[13] = system: Pneumocystis carinii; assay: Antimicrobial activity against Pneumocystis carinii infected in Sprague-Dawley rat assessed as effect on alveolar structure at 0.5 mg/kg, intranasally every 2 days 28 days after infection for 21 days; format: functional, organism-based; design: dose 0.5 mg/kg; method in brief: as §2
[14] = system: Pneumocystis carinii; assay: Antimicrobial activity against Pneumocystis carinii infected in Sprague-Dawley rat assessed as reduction of inflammatory cell infiltration at 0.5 mg/kg, intranasally every 2 days 28 days after infection for 21 days; format: functional, organism-based; design: dose 0.5 mg/kg; method in brief: as §2
[15] = system: Pneumocystis carinii; assay: Antimicrobial activity against Pneumocystis carinii infected in Sprague-Dawley rat assessed as effect on foamy exudates in alveoli at 0.5 mg/kg, intranasally every 2 days 28 days after infection for 21 days; format: functional, organism-based; design: dose 0.5 mg/kg; method in brief: as §2

IC50 [1] [µM] | Structure (SMILES) | Ratio IC50 [2] | viability at 3 h, 400 µM [3] [%] | Activity [4] | Activity [5] | Activity [6] | IC50 [7] [µM] | Activity [8] | Activity [9] | Survival [10] [days] | Activity [11] | Activity [12] | viability at 3 h, 2000 µM ([12]; Sprague-Dawley, alveolar macrophages, read-out: Activity) [%] | Activity [13] | Activity [14] | Activity [15]
7.7 | Cl.Cl.NCCCCNCc1c2ccccc2cc2ccccc12 | 1 | < 16 | – | – | – | – | – | – | – | – | – | – | – | – | –
10.6 | NCCCCNCCCCNCCCCNCc1c2ccccc2cc2ccccc12 | – | 88 | – | – | – | 33.2 | – | – | – | – | – | 42 | – | – | –
0.45 | NCCCCNCCCCNCc1c2ccccc2cc2ccccc12 | – | < 16 | – | – | – | – | – | – | – | – | – | – | – | – | –

More lines, now with the values behind:

Structure (SMILES) | IC50 [1] [µM] | Ratio IC50 [2] | viability at 3 h, 400 µM [3] [%] | Activity [4] | Activity [5] | Activity [6] | IC50 [7] [µM] | Activity [8] | Activity [9] | Survival [10] [days] | Activity [11] | Activity [12] | viability at 3 h, 2000 µM ([12]; Sprague-Dawley, alveolar macrophages, read-out: Activity) [%] | Activity [13] | Activity [14] | Activity [15]
Cl.NCCCCNCCCCNCc1c2ccccc2c(CNCCCCNCCCCN)c2ccccc12 | 0.045 | >2222 | – | Active | Active | Active | > 100 | Active | Active | 84 | 80% | Non-toxic | – | – | – | –
Cl.NCCCCNCCCCNCc1ccc(CNCCCCNCCCCN)cc1 | 0.074 | 677 | – | – | – | – | 50.2 | – | Active | 84 | inactive | Non-toxic | – | inactive | Active | inactive
